Screens: PubChem BioAssay, several laboratories
GPR7 antagonist: blocks human GPR7 receptor signaling; GPR7-expressing cells, fluorescence antagonist assay; 1.1% of 290,000 active; AID 1861; inhibition, % at 4.4 µM; in the data active = inhibition above about 16%, passing the limit was not always enough;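 also: cells stimulated with the agonist NPW; 0% = agonist with vehicle and 100% = vehicle without agonist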
TAAR1 antag: antagonists of human TAAR1; inhibition, % at 3 µM; 1.5% of 360,000 active; CHO RD-HGA16 TAAR1, Fluo-8 calcium fluorescence, antagonist; Q96RJ0;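 active = inhibition above a per-plate cutoff, the mean inhibition of test compounds on that plate plus 3 SD, cut at about 49% in these data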;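 also: 0% = DMSO plus EC80 beta-PEA response and 100% = DMSO alone without agonist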
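Material: RD-HGA16 CHO cells with stable hTAAR1 and Gα16; Dosing: single nominal final test compound concentration of 3 µM; Schedule: seeding 17-24 h prior, 75-min 37 °C, 30-min RT dye loading; Detection: kinetic Fluo-8 calcium fluorescence measurement; Measure: % inhibition from peak post-agonist over basal fluorescence ratio; Benchmarks: vehicle and agonist controls.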
MPTP block: blocks calcium-induced mitochondrial swelling. isolated mouse mitochondria, Ca2+ swelling absorbance, 30 min. inhibition, % at 10 µM. 1.4% of 360,000 active;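 active = inhibition of 50% or more, scaled per plate between neutral and stimulator controls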;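 also: 0% = DMSO wells given calcium and 100% = 1 mM EGTA wells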
TAAR1 agonist: agonists of human TAAR1; 0.99% of 360,000 active; CHO RD-HGA16 TAAR1, Fluo-8 calcium fluorescence; vehicle wells 0%, saturating PEA agonist 100%; AID 624467; Q96RJ0; activation, % at 3 µM;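 active = activation above the mean activation of all test compounds in the run plus 3 SD, cut at about 38% in these data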
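Test system: RD-HGA16 (CHO) cells co-expressing Gα16 and hTAAR1 | Doses: Single dose, 3 µM | Schedule: 17-24 h seeding, 75 min 37 °C dye, 30 min RT | Evaluation: % activation from peak over basal fluorescence ratio, DMSO-to-PEA scaled | Technique: Kinetic Fluo-8 calcium fluorescence | Benchmarks: Low control DMSO, high control PEA (EC100)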
DAGLB inh: diacylglycerol lipase beta (human) inhibition. Q8NCG7. HEK293T DAGLB membrane lysate, EnzChek fluorogenic substrate. inhibition, % at 5.17 µM. 0.059% of 340,000 active; in the data active = inhibition above about 34%;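 also: 0% = enzyme with vehicle and 100% = wells lacking enzyme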
An asterisk follows results filed as active; . = no result shown. An excerpt weighted towards active compounds, which were near 4% of everything screened.

SMILES	GPR7 antagonist	TAAR1 antag	MPTP block	TAAR1 agonist	DAGLB inh
O=NN(Cc1cccnc1)C(=O)NC1CCCCC1	.	-3	0	2	.
O=C(O)c1cc(Cl)ccc1-c1ccc(/C=C/c2cc(C(F)(F)F)[nH]c(=O)n2)o1	13	9	-1	67*	-68
COc1ccc(-c2csc(C(O)c3ccc(F)cc3)n2)cc1 (centres undefined)	.	78*	0	62*	.
O=C(CCC(=O)OCc1ccc(C(=O)Oc2ccccc2)cc1)Nc1cccc2ccccc12	-10	49*	-3	8	-6
COCCCNC(=O)c1ccc2sc(C3=C[C@@H](O)[C@@H](O)[C@@H](CO)O3)nc2c1	.	-12	-2	2	.
C/C(=N\Nc1ccc([N+](=O)[O-])cc1)c1ccc(C#N)cc1	-13	-8	28	3	3
CCOC(=O)C1=CCN(S(=O)(=O)c2ccc(F)cc2)C1c1ccc(Cl)cc1 (centres undefined)	.	22	.	0	.
COc1ccc(C(O)c2nc(-c3ccc(N(C)C)cc3)cs2)cc1 (centres undefined)	.	40	9	49*	.
CCN(CC)S(=O)(=O)c1ccc2oc(SCc3ccc(F)cc3)nc2c1	4	55*	0	11	-16
CCOc1ccc(-c2cc(C(=O)Nc3ccc4c(c3)OCCO4)c3ccccc3n2)cc1	-1	67*	-3	14	-6
Cn1c(C(=O)OCC(=O)NCc2cccs2)cc2sccc21	-8	-4	0	25	-6
COc1ccccc1-c1nc2c(c(SCC(=O)N3CCCCC3)n1)Cc1c(CO)cnc(C)c1O2	-11	54*	-1	10	-2
CC(C)n1c(=O)c2ccccc2n1S(C)(=O)=O	.	-10	-2	2	.
Cc1ccc(N/C(N)=N/c2nc(CSc3nnc(C)s3)cc(=O)[nH]2)c(C)c1	31*	8	-1	1	0
COC(=O)c1ccc2nc(C3CCCCC3)c(Cc3cccc(Cl)c3)n2c1	.	-8	-1	-1	.
C=CCN(c1ccccc1Cl)S(=O)(=O)c1cccc(C(=O)NCCc2ccc(OC)cc2)c1	-10	61*	4	5	-6
CCN1CCN(C(=O)c2ccc(NS(=O)(=O)c3ccccc3)cc2)CC1	-7	6	.	4	-1
N#Cc1nc(COc2ccc(Br)cc2)oc1N1CCN(Cc2ccccc2)CC1	29*	21	0	4	-9
CCCC(C)C(=O)NC1CCCCN(C)C1=O (centres undefined)	.	-1	.	1	.
O=C1N[C@@H](c2ccccc2)COC(=O)[C@@H](Cc2ccc(F)cc2)C/C=C\C[C@@H]1CC(=O)N(CCO)Cc1ccccc1	.	77*	-2	39*	1
Nc1ccn([C@@H]2O[C@H](CNC(=O)[C@@H](Cc3cccnc3)NC=O)[C@@H](O)[C@H]2O)c(=O)n1	.	11	-1	0	6
COC(=O)Cn1cc(C(=O)OC)c2ccccc21	21*	-9	-2	4	-3
O=C(Nc1ccc2c(c1)OCCO2)Nc1ccc2c(c1)OCO2	-17	3	2	1	0
COc1ccc(C(NC(=O)c2c(F)c(F)c(F)c(F)c2F)c2ccccc2)cc1 (centres undefined)	31*	-6	17	2	-14
Cc1ccc(CC(=O)Nc2cccc([N+](=O)[O-])c2)cc1	19*	12	9	4	-3
SMILES	GPR7 antagonist	TAAR1 antag	MPTP block	TAAR1 agonist	DAGLB inh
Fc1cccc(CN2CCN3CCCC3C2C2CCCCC2)c1 (centres undefined)	6	-5	42	25	-2
CCOc1ccc2nc(N(CCCN(C)C)C(=O)c3ccc(S(=O)(=O)N4CCc5ccccc5C4)cc3)sc2c1	15	38	1	43*	0
O=S(=O)(c1ccccc1C(F)(F)F)N1CCN(c2ncnc3sccc23)CC1	.	37	19	8	-3
CCN(CC)C(=S)SSC(=S)N(CC)CC	-13	32	-3	47*	3
O=[N+]([O-])c1ccc2c(c1)CO[C@@]21O[C@H](CCO)C[C@H](O)[C@H]1O	.	-21	0	2	.
Cc1cc(N2CCN(C(=O)OC(C)(C)C)C[C@H]2C)ccc1Br	.	-14	.	1	.
